Sampled rows, rich in hits. Any-hit rate of the full collection: about 2.6%.
PolyA inh: yeast polyadenylation inhibition | S. cerevisiae SKY197-pL101 polyadenylation reporter, beta-gal luminescence; efflux-impaired pdr1/pdr3 knockout yeast; score 100 = 6 SD above DMSO | activity score, % at 12 µM | 0.02% of 300,000 active | AID 1875;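 active = lowest replicate activity score at least 50, where 100 means six control SD above control mean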;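 also: yeast exposed to compound for 9 h at 30 °C; higher score means more reporter readthrough which indicates perturbed polyadenylation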
CHT allo act: human CHT allosteric activation. Q9GZV3. CHT-expressing cells, membrane potential dye, choline EC20; stronger effect = higher value; LV-AA mutant CHT in HEK293 cells. B-score at 10 µM. 0.49% of 310,000 active. AID 488977;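 active = initial fluorescence not abnormally high and integrated response B-score, plate-corrected, over 3 SD above library mean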
Target sequence (Q9GZV3 whole entry, looked up): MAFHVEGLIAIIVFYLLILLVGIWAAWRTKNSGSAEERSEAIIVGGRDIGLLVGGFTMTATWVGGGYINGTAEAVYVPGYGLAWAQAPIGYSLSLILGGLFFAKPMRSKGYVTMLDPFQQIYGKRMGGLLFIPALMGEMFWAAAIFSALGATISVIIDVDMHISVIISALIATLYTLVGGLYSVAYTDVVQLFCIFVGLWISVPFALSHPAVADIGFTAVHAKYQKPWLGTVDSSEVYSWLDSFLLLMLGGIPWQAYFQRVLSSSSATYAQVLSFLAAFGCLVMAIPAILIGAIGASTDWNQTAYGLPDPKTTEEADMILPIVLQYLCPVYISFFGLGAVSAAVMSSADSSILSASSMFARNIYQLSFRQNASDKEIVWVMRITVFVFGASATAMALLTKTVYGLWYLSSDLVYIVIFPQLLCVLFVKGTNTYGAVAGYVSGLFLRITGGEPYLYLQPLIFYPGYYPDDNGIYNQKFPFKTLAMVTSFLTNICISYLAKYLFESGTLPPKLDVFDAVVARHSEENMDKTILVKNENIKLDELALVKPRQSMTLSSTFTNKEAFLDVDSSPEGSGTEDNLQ
CHT block: inhibits the human high affinity choline transporter. Q9GZV3. CHT-expressing cells, membrane potential dye, choline response; stronger effect = lower value. 0.86% of 310,000 active. B-score at 10 µM;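 active = B-score over 3 SD under the library average, and starting fluorescence ratio not unusually high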;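 also: choline stimulus applied at its EC90 after an EC20 pre-addition; B-score computed on integrated fluorescence ratio after choline addition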
T cruzi inh: T. cruzi replication inhibition. T. cruzi beta-gal in NIH3T3, luminescence, 90 h. inhibition, % (test concentration not listed). 1.4% of 300,000 active;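 active = mean inhibition across valid replicates above about 55%, limit read from the data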;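 also: signal also drops with host cell toxicity which is not excluded here; higher percent means less beta-gal luminescence so fewer parasites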
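System – NIH/3T3 host cells with β-galactosidase reporter T. cruzi · Doses – single 50 nL compound addition per well in DMSO · Reagent – 5000 T. cruzi trypomastigotes/well · Medium – Low-serum DMEM with 2% FBS · Timing – ≥90 h infection period, 3 h prior cell attachment · Evaluation – parasite load inhibition, % · Technique – GalScreen luminescence, 60 min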
CHT act confirm: human CHT activation, confirmatory screen. shares compounds with CHT allo act. CHT-expressing cells, membrane potential dye fluorescence (FDSS); % of choline EC20–EC90 response window; HEK293 expressing CHT LV-AA mutant; choline added at its EC20. activation, % at 10 µM. 91% of 2,500 active. AID 504833;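 active = primary screen active, with duplicate mean activation above negative control mean plus 3 SD, cut at about 11% in these data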
HEK293 MP dye: counter-screen for CHT activators: effect in parental HEK293 cells; shares compounds with CHT allo act; membrane potential dye fluorescence (FDSS); measured after EC20 choline addition; ratio readout change at 10 µM, hits read low; 62% of 2,500 active; AID 623908;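 active = duplicate-averaged ratio beyond 3 SD from buffer wells, up or down, though filed actives are nearly all decreases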
Each line names hits and unclear results; the compound was inactive in the other large screens (follow-up assays come after a bar, where shown).

COc1cnc(-c2ccccn2)nc1N(C)C	none | CHT act confirm 33.0 | HEK293 MP dye -35.6
CC(C)CN1CCC(=O)N([C@H](CSc2ccccc2)Cc2ccccc2)CC1	CHT allo act 13 | CHT act confirm 42 | HEK293 MP dye inactive
N#C/C(=C\c1c(N2CCOCC2)nc2ccccn2c1=O)C(=O)NC1CCS(=O)(=O)C1 (stereo not given)	CHT allo act 9.63 | CHT act confirm 10.0 | HEK293 MP dye -54.1
COCCCNC(=O)c1cc(Sc2nnc(C)s2)nc2ccccc12	none
O=C(CSc1nnc(CNC(=O)c2c(F)cccc2Cl)o1)NCc1ccc(F)cc1	none
Cc1cc(F)ccc1N1CCC(N2CCN(CCC(C)C)C(CCO)C2)CC1 (stereo not given)	none
COC(=O)COc1ccc(-c2ccc(F)cc2)cc1C=O	none
Cc1cc(N/N=C/c2cccc(Cl)c2)nc(NCc2ccccc2)n1	none
O=C1CN(S(=O)(=O)c2cccc(C(=O)O)c2)c2ccccc2N1	none
C=CCn1c2ccccc2c2nnc(SCCN3CCCCC3)nc21	none
O=C(c1ccco1)n1c(=S)nc2ccccn21	none | CHT act confirm 33.7 | HEK293 MP dye -24.5
CN1CCN(c2nc3ccccn3c(=O)c2C=C(C#N)C#N)CC1	none | CHT act confirm 50.4 | HEK293 MP dye -49.3
CCCCCCCCCCOC(=O)Cn1c(COc2ccccc2OC)[n+](C)c2ccccc21	CHT allo act 19 | CHT act confirm 91 | HEK293 MP dye -37
CCOC(=O)c1ccccc1NC(=O)COC(=O)CN1C(=O)C2CC=CCC2C1=O (stereo not given)	none
COc1ccccc1/C=C(\C#N)C(=O)c1cccn1C	none
O=C(Cn1c(=O)cnc2ccccc21)NC1CCC(O)CC1 (stereo not given)	none
CC1CC(C)CN(S(=O)(=O)c2ccc(C(=O)N(c3ccccn3)C3CCCCC3)cc2)C1 (stereo not given)	none | CHT act confirm 21 | HEK293 MP dye inactive
CC(NCc1cc(Br)ccc1OCC(N)=O)C12CC3CC(CC(C3)C1)C2 (stereo not given)	CHT allo act 11 | CHT act confirm 23 | HEK293 MP dye inactive
COc1cccc(CNC(=O)CCS(=O)(=O)c2ccc3c(c2)oc(=O)n3C)c1	none
COc1ccc2c(c1)c1ncn(CCN3CCCC3)c(=O)c1n2C	CHT allo act 6.5 | CHT act confirm 45 | HEK293 MP dye -24
COc1cc(NC(=O)c2cccs2)c(OC)cc1NC(=O)Nc1ccc(F)cc1	none
CCCC[C@H]1COCCS(=O)(=O)N1Cc1ccccc1F	none
Cc1cnc(C(=O)NC2CC(C)(C)Cc3c2cnn3-c2cccc(F)c2)cn1 (stereo not given)	none
C#CC[N+]1(CC#Cc2ccc(C#CC[N+]3(CC#C)CCOCC3)cc2)CCOCC1	none | CHT act confirm 38.2 | HEK293 MP dye -40.6
CCN1CCN(c2nc3c(c(=O)[nH]c(=O)n3C)n2CCSc2nc3ccccc3s2)CC1	CHT allo act 13 | CHT act confirm 40 | HEK293 MP dye -45
CCN(CC)CCCNc1nc2ccccc2[nH]1	CHT allo act 7.8 | CHT act confirm 34.8 | HEK293 MP dye -34.5
O=C1CCN(Cc2ccccc2)CCN1[C@H](COc1ccccc1)Cc1ccccc1	CHT allo act 6.7 | CHT act confirm 24 | HEK293 MP dye inactive
O=C(Nc1cccc(C(F)(F)F)c1)Nc1ccon1	none
CCCCn1c(N)c(N(Cc2ccccc2OC)C(=O)CN2C(=O)NC(C)(c3ccccc3)C2=O)c(=O)[nH]c1=O (stereo not given)	none
Oc1ccc(-c2nc3cnccn3c2Nc2ccc3c(c2)OCCO3)cc1	CHT allo act 8.3 | CHT act confirm inactive | HEK293 MP dye inactive
Cc1cc(C)cc(C(=O)NC(=S)Nc2cccnc2)c1	none
CCN1CCN(c2ccc(S(=O)(=O)N3CCCCC3)cc2NC(=O)/C=C/c2cccc(OC)c2OC)CC1	none | CHT act confirm 41 | HEK293 MP dye -31
COc1ccccc1N=Nc1ccc(O)c2ncccc12	none
COc1ccc(S(=O)(=O)CCC(=O)N2c3ccccc3CC2C)cc1 (stereo not given)	none
CC(=O)Oc1ccccc1/C=C/c1ccc2ccccc2[n+]1C	PolyA inh inconclusive, CHT allo act 6.9 | CHT act confirm 48 | HEK293 MP dye -42
CCCNCC(O)Cn1c2ccccc2n2c(=O)cc(C)c(C#N)c12 (stereo not given)	none | CHT act confirm 46 | HEK293 MP dye -41
COCCCNC(=S)N1CCN(C(c2ccccc2)c2ccccc2)CC1	none
O=C(NCC(c1ccco1)N1CCc2ccccc2C1)C(=O)Nc1ccc(F)cc1F (stereo not given)	none
COc1ccc(CCNC(=O)CC(c2ccccc2)c2cccc(C)c2O)cc1OC (stereo not given)	none
Cc1ccc(-c2nc3ncccn3c2Nc2ccccc2C)o1	none | CHT act confirm 40 | HEK293 MP dye -43
COc1cccc(/C=N/NC(=O)c2ccc(=O)n(C)c2)c1OC	CHT allo act 6.31 | CHT act confirm 13.7 | HEK293 MP dye -31.8
Cc1cc(NS(=O)(=O)c2ccc(NC(=O)c3cnc4scc(C)n4c3=O)cc2)nc(C)n1	CHT allo act 6.24 | CHT act confirm 32.7 | HEK293 MP dye -27.2
COC(=O)c1cc(C(=O)N2CCN(c3cccc(Cl)c3)CC2)cc([N+](=O)[O-])c1	CHT allo act 7.6 | CHT act confirm 33 | HEK293 MP dye inactive
COc1ccc2[nH]c3c(=O)n(CCN4CCOCC4)cnc3c2c1	none
CN1CCN(S(=O)(=O)c2cccc(C(=O)Oc3ccc(Br)cc3F)c2)CC1	none
N#Cc1nc(COc2ccccc2)oc1N1CCN(Cc2ccccc2)CC1	CHT allo act 10 | CHT act confirm 36 | HEK293 MP dye inactive
COc1ccc(/C=C/c2ccc3ccccc3[n+]2C)cc1OC	none
CC12CC(O)C3c4ccc(O)cc4CCC3C1CCC2=O (stereo not given)	none
Cn1c(=O)cc(OCC(=O)NCCC2=CCCCC2)c2ccccc21	none
O=C(Nc1cccc(S(=O)(=O)NCc2ccco2)c1)c1cc(-c2ccc(F)cc2)nc2ccccc12	none
O=S(=O)(c1cnccc1N1CCN(CCO)CC1)N1CCCCC1	none
Oc1ccc(/C=N/Nc2cc(N3CCOCC3)nc(N3CCOCC3)n2)cc1O	CHT allo act 7.1 | CHT act confirm 47 | HEK293 MP dye -62
CCN1CCCC(NC(=O)c2cc([N+](=O)[O-])ccc2OC)C1 (stereo not given)	CHT allo act 7.3 | CHT act confirm 36 | HEK293 MP dye -35
O=C(NCCCN1CCCC1=O)C(=O)NCC1OCCN1S(=O)(=O)c1ccc(Cl)cc1 (stereo not given)	none

High-throughput results as filed in PubChem.
